Where two headings read alike, the source gives them in different places.
How the values were obtained:
[1] = six clinical pharmacology studies; cited from earlier work
[2] = Japanese patients, 300 mg single dosing; cited from earlier work
[3] = Safety monitoring over Part A, Part B and Part C; assay type: in vivo; settings: healthy Chinese male subjects, single dose 100 mg or 150 mg
Procedure, shortened: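 Single oral dose in a randomized two-sequence (TR/RT) crossover, two periods, 7-day washout. Part A: 100 mg fasting (n = 14). Part B: 150 mg fasting (n = 44). Part C: 150 mg after a high-fat breakfast (n = 44). TEAEs, both subject-reported and investigator-observed including lab values, were collected throughout and graded by CTCAE 5.0. Monitoring covered physical exams, vital signs, laboratory tests, 12-lead ECG and CT scans.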

[4] = FDA Adverse Event Reporting System, cited from earlier work
[5] = assay type: in vivo, healthy Chinese male subjects; settings: male, human, plasma, po, 150 mg
Procedure, shortened: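 Two-sequence (TR/RT), two-period randomised crossover in 44 healthy males (18–50 y, BMI 19–26 kg/m2, ≥50 kg) with a 7-day washout. Each period: single oral 150 mg tablet (test or reference) under fasting, with fasting kept ≥4 h post-dose. Plasma spun at 1700 g, 10 min, 2–8°C, stored at −80°C. Assay: protein precipitation, HPLC-MS/MS, positive ion mode, calibration 10.0–5000 ng/mL.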

Effect of food: fed = assay type: in vivo, healthy Chinese male subjects; settings: 150 mg; P < 0.05
[6] = previous studies; cited from earlier work
[7] = patients; cited from earlier work
[8] = Chinese patients, cited from earlier work
[9] = ref summary of product characteristics of olaparib; cited from earlier work

| Tmax [5] [h] | half-life [5] [h] | difference in Tmax, fed vs fasting state (Effect of food: fed) | Structure (SMILES) | tolerability in healthy individuals [1] | arithmetic mean t1/2 [2] [h] | median Tmax [2] [h] | tolerability [3] | adverse events received related to olaparib ([4]; 2008 through first quarter of 2023) | adverse events connected to genotoxicity [4] | inter-individual variation in the AUC [6] | first nausea, time after treatment initiation [7] [month] | first vomiting, time after treatment initiation [7] [months] | median time to first occurrence of anemia [7] | arithmetic mean t1/2 ([8]; 100 mg single dosing) [h] | median Tmax ([8]; 100 mg single dosing) [h] | arithmetic mean t1/2 ([8]; 300 mg single dosing) [h] | Tmax delayed by high-fat, high-calorie meal [9] [h] | mean AUC increased by high-fat, high-calorie meal [9] |
| --- | --- | --- | --- | --- | --- | --- | --- | --- | --- | --- | --- | --- | --- | --- | --- | --- | --- | --- |
| – | – | – | O=C(c1cc(Cc2n[nH]c(=O)c3ccccc23)ccc1F)N1CCn2nc(C(F)(F)F)nc2C1 [fluzoparib] | well tolerated | – | – | – | – | – | – | – | – | – | – | – | – | – | – |
| 1.5 | 5.94 | significantly prolonged | O=C(c1cc(Cc2n[nH]c(=O)c3ccccc23)ccc1F)N1CCN(C(=O)C2CC2)CC1 [olaparib] | – | 9.43 | 1.98 | well tolerated | 10,957 | no adverse events | 55–57% | ≤ 1 | ≤ 2 | approximately 4 weeks | 7.17 | 1.95 | 6.52 | 2.5 | approximately 8% |

Reference: PMC11624666 (Drug Design, Development and Therapy, 2024)
